Data on six compounds can be found in ChEMBL document CHEMBL4177768, “Synthesis and Biological Evaluation of Derivatives of Indoline as Highly Potent Antioxidant and Anti-inflammatory Agents” (J Med Chem, 2018).

Calls of active or inactive are those of the source. The rule behind the calls is not given here.

Data set [1] relates to RAW264.7. Briefly: Antiinflammatory activity in mouse RAW264.7 cells assessed as reduction in LPS-induced TNF-alpha production at 100 pM incubated for 2 hrs prior to LPS challenge measured after 8 hrs by ELISA. In kind it is functional. In short, it runs like this:
(§1)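 RAW 264.7 macrophages were plated at 1×10^5 per well, grown overnight and washed with PBS. Compounds in water (final 1 pM-100 nM, medium with 2% FCS) were added 2 h at 37 °C before E. coli 0111:B4 LPS, 2.5 µg/mL. TNF-α was sampled at 8 h; IL-6 and nitrite (Griess) at 24 h. ELISA was used for cytokines. Values are % of the LPS + medium value in each experiment. Budesonide was the reference. 2-3 experiments, 6 wells per concentration.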

Data set [2] can be described thus: Cytotoxicity against mouse RAW264.7 cells assessed as cell viability at 10^-10 M after 24 hrs by MTT assay relative to control. The note with it: read-out: Activity. In kind it is cell-based. In short, it runs like this: (§2)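 RAW 264.7 cells, seeded at 1×10^4 cells/mL and incubated 24 h, were exposed to compound from 1 pM to 100 nM. Viability was read by MTT (final 0.5 mg/mL, 1 h at 37 °C), with formazan dissolved in DMSO and OD at 570 nm. Results are compared with medium-only cells.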
(In general: Formazan colour is commonly taken as a measure of viable cells.)

Data set [3] is described as follows: Cytotoxicity against mouse RAW264.7 cells assessed as cell viability at 10^-9 M after 24 hrs by MTT assay relative to control. The data set is classed as cell-based. The note with it: read-out: Activity. In short, it runs like this:
as §2

Data set [4] relates to RAW264.7. Briefly: Antiinflammatory activity in mouse RAW264.7 cells assessed as reduction in LPS-induced IL-6 production at 100 pM incubated for 2 hrs prior to LPS challenge measured after 24 hrs by ELISA. In kind it is functional. In short, it runs like this:
as §1
A general note: In an ELISA, binding on a coated surface is turned into a signal by an enzyme label.

Data set [5] can be described thus: Cytotoxicity against mouse RAW264.7 cells assessed as cell viability at 10^-7 M after 24 hrs by MTT assay relative to control. The data set is classed as cell-based. The note with it: read-out: Activity. In outline: as §2
The test system of data set [6] is RAW264.7. The data set is described as follows: Antiinflammatory activity in mouse RAW264.7 cells assessed as reduction in LPS-induced IL-6 production at 1 nM incubated for 2 hrs prior to LPS challenge measured after 24 hrs by ELISA. In kind it is functional. In outline:
as §1

Data set [7] relates to RAW264.7. The data set is described as follows: Antiinflammatory activity in mouse RAW264.7 cells assessed as reduction in LPS-induced TNF-alpha production at 1 nM incubated for 2 hrs prior to LPS challenge measured after 8 hrs by ELISA. In kind it is functional. In outline:
as §1

The test system of data set [8] is RAW264.7. Briefly: Antiinflammatory activity in mouse RAW264.7 cells assessed as reduction in LPS-induced nitric oxide production at 1 nM incubated for 2 hrs prior to LPS challenge measured after 24 hrs by Griess assay. In kind it is functional. In short, it runs like this:
as §1

The subject of data set [9] is RAW264.7. The data set is described as follows: Antiinflammatory activity in mouse RAW264.7 cells assessed as reduction in LPS-induced nitric oxide production at 100 pM incubated for 2 hrs prior to LPS challenge measured after 24 hrs by Griess assay. The data set is classed as functional. In outline:
as §1
A general note: Griess reagent forms a coloured azo dye with nitrite.

The nature of data set [10]: Cytotoxicity against mouse RAW264.7 cells assessed as cell viability at 10^-11 M after 24 hrs by MTT assay relative to control. The data set is classed as cell-based. The note with it: read-out: Activity. In outline:
as §2

Data set [11] in a line: Cytotoxicity against mouse RAW264.7 cells assessed as cell viability at 10^-8 M after 24 hrs by MTT assay relative to control. The data set is classed as cell-based. The note with it: read-out: Activity. In outline: as §2
A short description of data set [12]: Cytotoxicity against mouse RAW264.7 cells assessed as cell viability at 10^-12 M after 24 hrs by MTT assay relative to control. The note with it: read-out: Activity. The data set is classed as cell-based. In short, it runs like this: as §2
The subject of data set [13] is RAW264.7. Briefly: Cytoprotective activity against H2O2-induced oxidative stress in mouse RAW264.7 cells assessed as decrease in LDH release at 1 pM incubated for 2 hrs prior to H2O2 addition by colorimetric assay relative to control. On the set-up: scale not given: the % may be the effect or the level left.
Data set [14] has as its system RAW264.7. Briefly: Antiinflammatory activity in mouse RAW264.7 cells assessed as reduction in LPS-induced TNF-alpha production at 100 pM to 100 nM incubated for 2 hrs prior to LPS challenge measured after 8 hrs by ELISA. In kind it is functional, cell-based. In short, it runs like this: as §1
Data set [15] relates to RAW264.7. The data set is described as follows: Cytoprotective activity against H2O2-induced oxidative stress in mouse RAW264.7 cells assessed as decrease in LDH release at 1 pM incubated for 2 hrs prior to H2O2 addition by colorimetric assay relative to control. In kind it is functional. Also on record: scale not given: the % may be the effect or the level left. In outline:
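RAW 264.7 cells were seeded and pretreated with compound before H2O2 100 µM, in serum-free medium. Collected medium was centrifuged and incubated with reaction mix 30 min at room temperature. LDH was measured as NADH formation by colorimetric read at 490 nm. n = 8-10 replicates per concentration.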

Data set [16] deals with RAW264.7. The data set is described as follows: Antiinflammatory activity in mouse RAW264.7 cells assessed as reduction in LPS-induced IL-6 production at 100 pM to 100 nM incubated for 2 hrs prior to LPS challenge measured after 24 hrs by ELISA. The data set is classed as functional, cell-based. In outline:
as §1

Data set [17] has as its system RAW264.7. Briefly: Cytoprotective activity against H2O2-induced oxidative stress in mouse RAW264.7 cells assessed as cell viability at 100 nM incubated for 2 hrs prior to H2O2 addition measured after 24 hrs by MTT assay (reference value: 68 to 72.8%). In kind it is functional. The note with it: read-out: Activity.
In data set [18] the test system is RAW264.7. Briefly: Antiinflammatory activity in mouse RAW264.7 cells assessed as reduction in LPS-induced TNF-alpha production at 1 pM to 100 nM incubated for 2 hrs prior to LPS challenge measured after 8 hrs by ELISA. The data set is classed as functional, cell-based. In outline: as §1
Data set [19] relates to RAW264.7. The data set is described as follows: Antiinflammatory activity in mouse RAW264.7 cells assessed as reduction in LPS-induced nitric oxide production at 1 pM to 100 nM incubated for 2 hrs prior to LPS challenge measured after 24 hrs by Griess assay. The data set is classed as functional, cell-based. In outline:
as §1

Data set [20] concerns RAW264.7. Briefly: Cytoprotective activity against H2O2-induced oxidative stress in mouse RAW264.7 cells assessed as cell viability at 10 nM incubated for 2 hrs prior to H2O2 addition measured after 24 hrs by MTT assay (reference value: 68 to 72.8%). The data set is classed as functional. The note with it: read-out: Activity.
The test system of data set [21] is RAW264.7. Briefly: Antiinflammatory activity in mouse RAW264.7 cells assessed as reduction in LPS-induced IL6 production at 1 pM to 100 nM incubated for 2 hrs prior to LPS challenge measured after 24 hrs by ELISA. The data set is classed as functional, cell-based. In outline: as §1

Turning to `COC(=O)CCC1CNc2ccccc21` (stereo not drawn), the result in data set [1], in [4], in [6], in [7], in data set [8] and in data set [9] was Active. Besides, in [2], the viability at 24 h, 0.0001 µM was determined as 96.6%. In data set [3], the viability at 24 h, 0.001 µM worked out at 97.1%. Further, in [5], the viability at 24 h, 0.1 µM came to 92.9%. Further, the viability at 24 h, 1e-05 µM in [10] came out at 93.2%. Also, in data set [11], the viability at 24 h, 0.01 µM came to 94.5%. Also, the viability at 24 h, 1e-06 µM in data set [12] amounted to 99.5%.

With `Cl.OCCCN1CCc2ccccc21`, the viability at 24 h, 0.0001 µM in [2] was found to be 91.6%. The viability at 24 h, 0.001 µM in data set [3] was 95.1%. Also, the viability at 24 h, 0.1 µM in data set [5] amounted to 94.4%. Besides, the Activity in [13] and in [15] was 16% throughout. In addition, the result in [14] and in data set [16] was Active. The viability at 0.1 µM in [17] was 89.8%. For the same compound, the viability at 24 h, 1e-05 µM in data set [10] was determined as 89.9%. Moreover, the viability at 24 h, 0.01 µM in [11] amounted to 92.3%. Also, the viability at 24 h, 1e-06 µM in [12] came to 89.5%.

Turning to `COc1ccc2c(c1)CCN2CCCNC(C)C.Cl.Cl`, the Activity entry was “Dose-dependent effect” in data set [18]; 50% in data set [6]; “Dose-dependent effect” in data set [19]; 50% in data set [7]; 50% in data set [8]. Further, in [20], the viability at 0.01 µM is 87.1%.

For `COc1ccc2c(c1)CCN2CCC(=O)O`, the result in data set [18], in data set [21] and in data set [19] was inactive. Further, in data set [17], the viability at 0.1 µM came to 87.1%.

Take `CC(C)NCCCN1CCc2cccc(O)c21.Cc1ccc(S(C)(=O)=O)cc1.Cc1ccc(S(C)(=O)=O)cc1`: the result in data set [14] and in data set [16] was inactive.

For `CCCC1O[C@@H]2C[C@H]3[C@@H]4CCC5=CC(=O)C=C[C@]5(C)[C@H]4[C@@H](O)C[C@]3(C)[C@]2(C(=O)CO)O1` (stereo partly drawn), the outcome in data set [14], in [19] and in data set [16] was Active.
